# ChEMBL document CHEMBL5303300, “EUbOPEN Chemogenomics Library - Multiplex” (2023)
# “And” between values parts separate entries of the source, which are not always exact repeats. Equal values may be shown once.
# Tested on: Fibroblast
# Test: Multiplex assay against human fibroblast
# Assay type: toxicity, cell-based
# Details: number of replicates 2
# How it was run: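 Live cells were stained at seeding with Hoechst33342, BioTracker Green Microtubule Cytoskeleton Dye, MitoTracker Red and Annexin V Alexa Fluor 680, then imaged on a CQ1 microscope at 37°C and 5% CO2 after compound addition. CellPathfinder machine-learning gating split cells into Hoechst high-intensity objects or normal cells. Normal cells were split into healthy, pyknosed or fragmented nuclei, and pyknosed cells into mitotic or apoptotic. Tubulin, mitochondrial-mass and membrane-permeability phenotypes are per cents of healthy-nucleus cells.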
# [1] = 12 h, 1 µM, compound concentration 1 uM
# [2] = 12 h, 10 µM, compound concentration 10 uM
# [3] = 24 h, 1 µM, compound concentration 1 uM
# [4] = 24 h, 10 µM, compound concentration 10 uM
# [5] = 48 h, 1 µM, compound concentration 1 uM
# [6] = 48 h, 10 µM, compound concentration 10 uM
compound,measurement,setting,value
CS(=O)(=O)c1ccc(C(=O)Nc2cccc(COc3ccc(Br)cc3CN3CCC[C@H](O)C3)c2)c(Cl)c1.O=CO,Population Healthy Nuclei (%),[1],71% and 60%
same,Population Hoechst High Intensity Objects (%),[1],0%
same,Population Mitotic Cells (%),[1],55% and 58%
same,Population Pyknosed Nuclei (%),[1],17% and 22%
same,Total Cell Count,[1],200 and 202
same,Population Healthy Nuclei (%),[2],52% and 60%
same,Population Hoechst High Intensity Objects (%),[2],0%
same,Population Mitotic Cells (%),[2],49% and 62%
same,Population Pyknosed Nuclei (%),[2],18%
same,Total Cell Count,[2],221 and 338
same,Population Healthy Nuclei (%),[3],72% and 64%
same,Population Hoechst High Intensity Objects (%),[3],0%
same,Population Mitotic Cells (%),[3],38% and 53%
same,Population Pyknosed Nuclei (%),[3],21%
same,Total Cell Count,[3],214 and 180
same,Population Healthy Nuclei (%),[4],50% and 65%
same,Population Hoechst High Intensity Objects (%),[4],0%
same,Population Mitotic Cells (%),[4],35% and 26%
same,Population Pyknosed Nuclei (%),[4],21% and 12%
same,Total Cell Count,[4],261 and 390
same,Population Healthy Nuclei (%),[5],73% and 72%
same,Population Hoechst High Intensity Objects (%),[5],0%
same,Population Mitotic Cells (%),[5],20% and 29%
same,Population Pyknosed Nuclei (%),[5],12%
same,Total Cell Count,[5],198 and 185
same,Population Healthy Nuclei (%),[6],54% and 63%
same,Population Hoechst High Intensity Objects (%),[6],0%
same,Population Mitotic Cells (%),[6],10% and 9%
same,Population Pyknosed Nuclei (%),[6],7%
same,Total Cell Count,[6],285 and 416
C[C@@H]1CC[C@@]2(OC1)O[C@H]1[C@@H](O)[C@H]3[C@@H]4CC[C@H]5C[C@@H](O[C@@H]6O[C@H](CO)[C@H](O[C@@H]7O[C@H](CO)C(O)[C@H](O[C@@H]8OC[C@@H](O)[C@H](O)[C@H]8O)[C@H]7O[C@@H]7O[C@H](CO)[C@H](O)[C@H](O[C@@H]8O[C@H](CO)[C@@H](O)[C@H](O)[C@H]8O)[C@H]7O)[C@H](O)[C@H]6O)[C@H](O)C[C@]5(C)[C@H]4CC[C@]3(C)[C@H]1[C@@H]2C (stereo partly drawn) [DIGITONIN],Population Apoptotic (%),[2],44% and 47% and 48% and 42%
same,Population Fragmented Nuclei (%),[2],9% and 12% and 13% and 8%
same,Population Healthy Nuclei (%),[2],76% and 61% and 68% and 72%
same,Population Hoechst High Intensity Objects (%),[2],0%
same,Population Membrane Permeable-Phenotype (%),[2],6% and 4% and 1%
same,Population Mitochondria Different-Phenotype (%),[2],0% and 1% and 2%
same,Population Mitotic Cells (%),[2],56% and 52% and 51% and 57%
same,Population Normal (%),[2],100%
same,Population Pyknosed Nuclei (%),[2],13% and 26% and 18% and 19%
same,Population Tubulin-Different-Phenotype (%),[2],10% and 4% and 8% and 6%
same,Total Cell Count,[2],181 and 157 and 188 and 182
same,Population Apoptotic (%),[4],55% and 53% and 47% and 66%
same,Population Fragmented Nuclei (%),[4],11% and 12%
same,Population Healthy Nuclei (%),[4],77% and 55% and 71% and 69%
same,Population Hoechst High Intensity Objects (%),[4],0% and 1%
same,Population Membrane Permeable-Phenotype (%),[4],6% and 2%
same,Population Mitochondria Different-Phenotype (%),[4],0% and 1% and 3%
same,Population Mitotic Cells (%),[4],45% and 46% and 52% and 33%
same,Population Normal (%),[4],100% and 98%
same,Population Pyknosed Nuclei (%),[4],11% and 32% and 17%
same,Population Tubulin-Different-Phenotype (%),[4],11% and 3% and 7% and 12%
same,Total Cell Count,[4],171 and 168 and 198 and 188
same,Population Apoptotic (%),[6],90% and 64% and 75% and 60%
same,Population Fragmented Nuclei (%),[6],12% and 14% and 15%
same,Population Healthy Nuclei (%),[6],81% and 64% and 68%
same,Population Hoechst High Intensity Objects (%),[6],0%
same,Population Membrane Permeable-Phenotype (%),[6],5% and 1% and 7%
same,Population Mitochondria Different-Phenotype (%),[6],0% and 1%
same,Population Normal (%),[6],100% and 99%
same,Population Tubulin-Different-Phenotype (%),[6],6% and 5%
same,Total Cell Count,[6],169 and 162 and 205 and 188
COc1nc2ccc([C@@](O)(c3ccc(Cl)cc3)c3cncn3C)cc2c(Cl)c1Cc1ccc(-n2cccn2)cc1 [JNJ-53721590],Population Apoptotic (%),[1],30%
same,Population Fragmented Nuclei (%),[1],6% and 11%
same,Population Healthy Nuclei (%),[1],68% and 55%
same,Population Hoechst High Intensity Objects (%),[1],0%
same,Population Membrane Permeable-Phenotype (%),[1],9% and 11%
same,Population Mitochondria Different-Phenotype (%),[1],2% and 1%
same,Population Mitotic Cells (%),[1],69%
same,Population Normal (%),[1],100%
same,Population Pyknosed Nuclei (%),[1],24% and 32%
same,Population Tubulin-Different-Phenotype (%),[1],38% and 37%
same,Total Cell Count,[1],210 and 189
same,Population Apoptotic (%),[2],37% and 45%
same,Population Fragmented Nuclei (%),[2],14% and 7%
same,Population Healthy Nuclei (%),[2],63% and 67%
same,Population Hoechst High Intensity Objects (%),[2],0%
same,Population Membrane Permeable-Phenotype (%),[2],20%
same,Population Mitochondria Different-Phenotype (%),[2],5% and 3%
same,Population Mitotic Cells (%),[2],62% and 55%
same,Population Normal (%),[2],99% and 100%
same,Population Pyknosed Nuclei (%),[2],21% and 24%
same,Population Tubulin-Different-Phenotype (%),[2],73%
same,Total Cell Count,[2],206 and 241
same,Population Apoptotic (%),[3],62% and 56%
same,Population Fragmented Nuclei (%),[3],6% and 14%
same,Population Healthy Nuclei (%),[3],68% and 62%
same,Population Hoechst High Intensity Objects (%),[3],0%
same,Population Membrane Permeable-Phenotype (%),[3],3% and 10%
same,Population Mitochondria Different-Phenotype (%),[3],2% and 9%
same,Population Mitotic Cells (%),[3],37% and 43%
same,Population Normal (%),[3],100%
same,Population Pyknosed Nuclei (%),[3],25% and 23%
same,Population Tubulin-Different-Phenotype (%),[3],31% and 37%
same,Total Cell Count,[3],199 and 197
same,Population Apoptotic (%),[4],51% and 70%
same,Population Fragmented Nuclei (%),[4],20% and 12%
same,Population Healthy Nuclei (%),[4],62% and 60%
same,Population Hoechst High Intensity Objects (%),[4],0%
same,Population Membrane Permeable-Phenotype (%),[4],9% and 6%
same,Population Mitochondria Different-Phenotype (%),[4],18% and 20%
same,Population Mitotic Cells (%),[4],48% and 29%
same,Population Normal (%),[4],100% and 99%
same,Population Pyknosed Nuclei (%),[4],16% and 27%
same,Population Tubulin-Different-Phenotype (%),[4],75% and 69%
same,Total Cell Count,[4],218 and 241
same,Population Apoptotic (%),[5],85% and 72%
same,Population Fragmented Nuclei (%),[5],10% and 13%
same,Population Healthy Nuclei (%),[5],72% and 67%
same,Population Hoechst High Intensity Objects (%),[5],0%
same,Population Membrane Permeable-Phenotype (%),[5],3% and 2%
same,Population Mitochondria Different-Phenotype (%),[5],0% and 1%
same,Population Mitotic Cells (%),[5],14% and 27%
same,Population Normal (%),[5],100%
same,Population Pyknosed Nuclei (%),[5],17% and 19%
same,Population Tubulin-Different-Phenotype (%),[5],20% and 15%
same,Total Cell Count,[5],205
same,Population Apoptotic (%),[6],87%
same,Population Fragmented Nuclei (%),[6],26% and 18%
same,Population Healthy Nuclei (%),[6],64%
same,Population Hoechst High Intensity Objects (%),[6],0%
same,Population Membrane Permeable-Phenotype (%),[6],1% and 2%
same,Population Mitochondria Different-Phenotype (%),[6],7% and 8%
same,Population Mitotic Cells (%),[6],12%
same,Population Normal (%),[6],99% and 100%
same,Population Pyknosed Nuclei (%),[6],9% and 16%
same,Population Tubulin-Different-Phenotype (%),[6],63% and 53%
same,Total Cell Count,[6],247 and 282
COc1ccc(-c2cc3c(C)nc(N)nc3n([C@H]3CC[C@H](OCCO)CC3)c2=O)cn1 [PF-04691502],Population Apoptotic (%),[1],34% and 55%
same,Population Fragmented Nuclei (%),[1],15% and 13%
same,Population Healthy Nuclei (%),[1],73% and 71%
same,Population Hoechst High Intensity Objects (%),[1],0%
same,Population Membrane Permeable-Phenotype (%),[1],3%
same,Population Mitochondria Different-Phenotype (%),[1],3% and 1%
same,Population Mitotic Cells (%),[1],65% and 45%
same,Population Normal (%),[1],100%
same,Population Pyknosed Nuclei (%),[1],10% and 15%
same,Population Tubulin-Different-Phenotype (%),[1],11% and 8%
same,Total Cell Count,[1],270 and 253
same,Population Apoptotic (%),[2],55% and 54%
same,Population Fragmented Nuclei (%),[2],29% and 27%
same,Population Healthy Nuclei (%),[2],51% and 60%
same,Population Hoechst High Intensity Objects (%),[2],1% and 0%
same,Population Membrane Permeable-Phenotype (%),[2],5% and 9%
same,Population Mitochondria Different-Phenotype (%),[2],3% and 1%
same,Population Mitotic Cells (%),[2],44% and 45%
same,Population Normal (%),[2],98% and 100%
same,Population Pyknosed Nuclei (%),[2],18% and 11%
same,Population Tubulin-Different-Phenotype (%),[2],26% and 18%
same,Total Cell Count,[2],185 and 202
same,Population Apoptotic (%),[3],62% and 58%
same,Population Fragmented Nuclei (%),[3],7% and 9%
same,Population Healthy Nuclei (%),[3],80% and 72%
same,Population Hoechst High Intensity Objects (%),[3],0%
same,Population Membrane Permeable-Phenotype (%),[3],4% and 2%
same,Population Mitochondria Different-Phenotype (%),[3],1%
same,Population Mitotic Cells (%),[3],37% and 41%
same,Population Normal (%),[3],99%
same,Population Pyknosed Nuclei (%),[3],12% and 17%
same,Population Tubulin-Different-Phenotype (%),[3],7% and 3%
same,Total Cell Count,[3],262 and 247
same,Population Apoptotic (%),[4],59% and 65%
same,Population Fragmented Nuclei (%),[4],20%
same,Population Healthy Nuclei (%),[4],60% and 66%
same,Population Hoechst High Intensity Objects (%),[4],0%
same,Population Membrane Permeable-Phenotype (%),[4],10% and 8%
same,Population Mitochondria Different-Phenotype (%),[4],0% and 1%
same,Population Mitotic Cells (%),[4],40% and 34%
same,Population Normal (%),[4],99% and 100%
same,Population Pyknosed Nuclei (%),[4],20% and 13%
same,Population Tubulin-Different-Phenotype (%),[4],27% and 23%
same,Total Cell Count,[4],161 and 176
same,Population Apoptotic (%),[5],60% and 59%
same,Population Fragmented Nuclei (%),[5],8% and 12%
same,Population Healthy Nuclei (%),[5],80% and 72%
same,Population Hoechst High Intensity Objects (%),[5],0%
same,Population Membrane Permeable-Phenotype (%),[5],5%
same,Population Mitochondria Different-Phenotype (%),[5],0%
same,Population Mitotic Cells (%),[5],39% and 40%
same,Population Normal (%),[5],100%
same,Population Pyknosed Nuclei (%),[5],10% and 15%
same,Population Tubulin-Different-Phenotype (%),[5],6% and 4%
same,Total Cell Count,[5],258 and 245
same,Population Apoptotic (%),[6],66%
same,Population Fragmented Nuclei (%),[6],12% and 22%
same,Population Healthy Nuclei (%),[6],59%
same,Population Hoechst High Intensity Objects (%),[6],0%
same,Population Membrane Permeable-Phenotype (%),[6],7% and 4%
same,Population Mitochondria Different-Phenotype (%),[6],1%
same,Population Mitotic Cells (%),[6],33%
same,Population Normal (%),[6],100%
same,Population Pyknosed Nuclei (%),[6],27% and 17%
same,Population Tubulin-Different-Phenotype (%),[6],32% and 19%
same,Total Cell Count,[6],140 and 170
